STAT3 act-1 = IL-6 driven STAT3 reporter potentiators, primary screen, U3A cells, luciferase, luminescence, MLSCN library; 0.91% of 190,000 active; activation (% of control), % at 5.6 µM; IL-6 STAT3-luciferase reporter; 100% = signal with IL-6 EC80 alone;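 active = activation above the screen-wide mean of compound activation plus 3 SD, cut at about 130% in these data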;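 also: 0% = background luminescence of wells with medium and substrate only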
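Detection: reporter luminescence signal / Assay system: STAT1-lacking human U3A cells, STAT3 luciferase reporter / Incubation: compound pre-incubation 1 h before IL-6, then 6 h stimulation at 37 °C / Control set: IL-6-only high control / Read-out: % activation relative to IL-6 control / Probe or stimulus: Interleukin-6, 33 ng/mL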
STAT1 act-1 = STAT1 signaling activators, primary screen, cell-based, HTS, luciferase reporter | NIH 3T3 STAT1-luciferase reporter, IFN-gamma, luminescence; 100% = IFN-gamma alone, no compound | activation (% of control), % at 5.5 µM | 2.6% of 200,000 active;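 active = activation above the screen-wide mean activation plus 3 SD, cut at about 130% in these data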;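 also: raw ratio to IFN-gamma control signal so 100% means no change and 0% no light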
STAT3 inh = IL-6 driven STAT3 reporter inhibitors, primary screen, U3A cells, luciferase, luminescence, MLSCN library. AID 862, 2007. IL-6 STAT3-luciferase reporter; host cell line lacks STAT1. inhibition, % at 5.5 µM. 0.89% of 190,000 active;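 active = inhibition above the mean inhibition across all screened compounds plus 3 SD, cut at about 44% in these data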;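 also: 0% = DMSO only wells and 100% = 100 µM nifuroxazide control wells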
STAT1 blocker = STAT1 signaling inhibitors, primary screen, cell-based, HTS, luciferase reporter; 0.35% of 200,000 active; inhibition, % at 5.5 µM; NIH 3T3 STAT1-luciferase reporter, IFN-gamma, luminescence; AID 920, 2007;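 active = inhibition above a set limit, the mean inhibition across all tested compounds plus 3 SD, cut at about 34% in these data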;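 also: 0% = IFN-gamma with DMSO and 100% = IFN-gamma with 300 µM nifuroxazide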
FLuc inhib CS = firefly luciferase enzyme inhibitors, primary screen, artefact control for luciferase-based inhibitor screens, biochemical, luminescence, ATPLite; Luciferin 4-monooxygenase (Photinus pyralis), P08659; 10 min; inhibition, % at 10 µM; 1.5% of 200,000 active; AID 1006, 2008;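 active = inhibition above about 50% when tested at 10 µM, limit read from the data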
Target sequence (P08659 whole entry, looked up): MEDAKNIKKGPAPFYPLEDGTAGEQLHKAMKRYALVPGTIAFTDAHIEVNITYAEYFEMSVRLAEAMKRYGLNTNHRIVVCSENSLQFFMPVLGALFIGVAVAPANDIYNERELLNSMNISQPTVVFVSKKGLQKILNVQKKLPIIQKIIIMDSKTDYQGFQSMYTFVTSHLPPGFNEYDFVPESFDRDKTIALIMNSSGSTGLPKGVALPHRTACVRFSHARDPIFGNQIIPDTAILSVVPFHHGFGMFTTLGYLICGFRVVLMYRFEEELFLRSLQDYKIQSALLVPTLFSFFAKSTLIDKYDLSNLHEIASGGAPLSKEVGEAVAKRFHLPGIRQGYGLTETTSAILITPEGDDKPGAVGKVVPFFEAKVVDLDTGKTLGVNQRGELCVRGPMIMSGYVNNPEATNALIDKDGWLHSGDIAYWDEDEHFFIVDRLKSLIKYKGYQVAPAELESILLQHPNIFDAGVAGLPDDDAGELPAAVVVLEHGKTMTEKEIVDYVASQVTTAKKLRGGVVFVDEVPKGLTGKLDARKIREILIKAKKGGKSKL
FLuc act counter = FLuc activators, initial screening, artefact control for FLuc-dependent activation tests, biochemical, ATPlite luminescence; AID 1027, 2008; 200,000 tested, under 10 active; ATPlite luciferase biochemical, 10 min; 0 = ATP-free wells, 1 = DMSO control; activation factor at 10 µM; Luciferin 4-monooxygenase (Photinus pyralis), P08659;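 active = luciferase activation factor, scaled between plate controls, of at least 2 with compound at 10 µM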
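System: luciferase plus luciferin reagent, cell-free; medium: PBS as buffer for the ATP substrate; dosing: test compounds dosed from 2 mM stocks in 100% DMSO; timing: 10 min post-reagent at room temperature; measured by: luminescence measurement of luciferase light output; evaluation: luciferase activation, seen as luminescence increase over controls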
STAT3 act-2 = STAT3 reporter potentiators, retest of hits, confirmation, U3A cells, luciferase, luminescence; potentiation (% of control), % at 5.7 µM; shares compounds with STAT3 act-1; IL-6 potentiation; U3A cells lack STAT1; 100 means same as IL-6 alone; 64% of 1,200 active;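 active = percent activation of the STAT3 luciferase reporter above a set limit taken from the earlier primary screen, cut at about 130% in these data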;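 also: 0% = background signal of medium plus substrate and 100% = median of IL-6 with DMSO wells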
NFkB act STAT3ct = NF-kB reporter activators in human cells, counter-screen for STAT3 activator project. activation (% of control), % at 5.7 µM. AID 1309, 2008. NF-kappaB reporter activation. 11% of 1,200 active. shares compounds with STAT3 act-1; in the data active = activation above about 120%;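 also: reporter induced by TNF-alpha stimulation; 100% = median of stimulated DMSO wells and 0% = no signal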
STAT1 act-2 = STAT1 reporter activators, IFN-gamma induced, counter-screen for STAT3 activator project, cell-based, NIH 3T3, luciferase luminescence. 13% of 1,200 active. activation (% of control), % at 5.7 µM. NIH 3T3 STAT1-luciferase reporter. shares compounds with STAT3 act-1;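 active = activation above the solvent-only control well mean plus 3 SD, set per screening run, cut at about 120% in these data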;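 also: 100% = IFN-gamma with DMSO median signal so 100% means no change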
* hit, by the source's call; x = no result shown. Only some compounds are listed: those with a hit (about 4.9% of all), similar ones and a draw of the others.

SMILES	STAT3 act-1	STAT1 act-1	STAT3 inh	STAT1 blocker	FLuc inhib CS	FLuc act counter	STAT3 act-2	NFkB act STAT3ct	STAT1 act-2
Oc1ccccc1C1CC(c2cccs2)=NC(c2ccc(Cl)cc2)N1 (stereo not given)	140*	68	-45	33	-2	1	139*	108	91
COc1ccc2[nH]c(-c3cccc(F)c3)cc(=O)c2c1	148*	128	-60	-30	25	0.7	119	130*	126*
CC(C)OC(=O)c1cccnc1SCc1cc(=O)n2ccccc2n1	144*	97	-48	3	-2	1	127	105	104
Clc1ccc(Nc2nc(-c3cccnc3)cs2)cc1	192*	116	-104	-18	8	0.9	179*	122*	139*
Cc1ccc(-c2nc(N)n(C(=O)c3cccs3)n2)cc1	148*	92	-39	7	-5	1.1	128	100	89
O=C(Nc1ccc2nc(-c3ccc(Br)o3)[nH]c2c1)c1ccco1	91	111	17	-12	44	0.6	x	x	x
N/C(=N\NC(=O)c1cccs1)c1cc2ccccc2oc1=O	92	105	9	-6	-5	1	x	x	x
CCN(CC)S(=O)(=O)c1ccc(NC(=O)Cc2cccs2)cc1	97	102	11	-4	1	1	x	x	x
CCOC(=O)c1ccc(N2Cc3ccccc3C2=NC(=O)c2cccs2)cc1	93	115	4	-16	0	1	x	x	x
Cc1c(C(=O)Nc2nc3ccccc3[nH]2)oc2ccc(Br)cc12	86	114	12	-15	24	0.8	x	x	x
Oc1ccccc1-c1nnc(SCCN2CCOCC2)n1Cc1ccccc1	168*	99	-80	1	24	0.8	147*	106	105
Cc1ccc(S(=O)(=O)Oc2ccc(N3C(=O)C4C5CCC(C5)C4C3=O)cc2)cc1 (stereo not given)	94	88	18	13	-10	1.1	x	x	x
COc1cccc(C(=O)Nc2cnn(C(C)C)c2)c1	101	125	3	-31	23	0.8	x	x	x
Cc1ccc2cc(C#N)c(N3CCCC3)nc2c1C	140*	104	-46	-8	-4	1	137*	117	133*
O=C(CCc1ccccn1)N1CCCC(CNS(=O)(=O)c2cccs2)C1 (stereo not given)	103	100	4	-2	-6	1.1	x	x	x
Cc1c(NC(=O)COC(=O)C(c2ccc(Cl)cc2)C(C)C)c(=O)n(-c2ccccc2)n1C (stereo not given)	98	93	0	7	-6	1.1	x	x	x
CCCCc1c(C)nc2ccc(C(=O)OCC)cc2c1Cl	102	106	-3	-6	-5	1.1	x	x	x
COc1ccccc1NC(=O)c1[nH]c(C)c(C(C)=O)c1C	162*	97	-60	3	-7	1.1	158*	105	97
CCOC(=O)c1cnn(-c2ncnc3sc(C)c(C)c23)c1N	149*	95	-57	6	-5	1	143*	101	104
Brc1ccccc1C1=Nn2c(nnc2-c2ccccc2)SC1	137*	96	-38	5	-4	1	140*	101	91
Cc1coc(=N)n1CC(=O)c1ccc(Cl)cc1	94	99	11	-1	5	0.9	x	x	x
Cc1ccc(OCC(=O)N/N=C/c2c[nH]c3ccccc23)c([N+](=O)[O-])c1	103	99	2	1	-5	1	x	x	x
CN(/C(=N\S(=O)(=O)c1ccccc1)c1ccccc1)c1ccc(O)cc1	101	94	7	6	1	1	x	x	x
Oc1ccccc1/C=N/Nc1cccc2cccnc12	162*	90	-67	11	44	0.6	164*	98	93
CCN(CC)S(=O)(=O)c1cccc(-c2nnc(SCc3nc4ccccc4s3)o2)c1	139*	112	-46	-13	0	1	122	111	115
SMILES	STAT3 act-1	STAT1 act-1	STAT3 inh	STAT1 blocker	FLuc inhib CS	FLuc act counter	STAT3 act-2	NFkB act STAT3ct	STAT1 act-2
NS(=O)(=O)c1ccc(CNC(=O)c2cc(-c3ccccn3)nc3ccc(Cl)cc23)cc1	116	100	-12	-1	-6	1.1	x	x	x
CCn1cc(C(=O)N2CCc3ccccc32)c(=O)c2cc(S(=O)(=O)N3CCOCC3)ccc21	146*	106	-42	-7	-1	1	128	105	99
O=C(NCC1CCCO1)c1ccc2c(=O)n(Cc3cccc(Br)c3)c(=S)[nH]c2c1 (stereo not given)	88	98	21	2	-5	1	x	x	x
Nn1c(=O)[nH]c2c([nH]c3ccccc32)c1=O	147*	83	-45	18	-1	1	152*	102	90
COc1ccc(OC)c(Nc2ncnc3sc(-c4ccccc4)cc23)c1	107	101	-10	-1	0	1	x	x	x
COC(=O)c1c(NC(=O)c2ccc(Br)s2)sc2c1CCC2	137*	104	-43	-4	-22	1.2	123	105	98
Cc1cc(Cl)nc(-c2ccccc2)n1	91	105	13	-8	-5	1	x	x	x
COC(=O)c1ccc(-c2nc(-c3ccc(Br)o3)no2)cc1	97	108	13	-9	9	0.9	x	x	x
N#Cc1sc2nc(-c3ccccc3)cc(C(F)(F)F)c2c1N	148*	95	-36	5	0	1	155*	104	112
CCOc1cc(CNc2ccc(N3CCCCC3)cc2)cc(Br)c1OCC(=O)NC(C)(C)C	94	89	10	12	-3	1	x	x	x
C=CCOc1ccc(CNCCc2ccc(S(N)(=O)=O)cc2)cc1	103	108	2	-11	-2	1	x	x	x
Cc1ccc(NCC(=O)N/N=C/c2cc3ccccc3nc2Cl)cc1	178*	92	-90	9	0	1	171*	113	107
COC(=O)c1ccccc1NC(=O)CN1CCC(C)CC1	99	95	1	6	2	1	x	x	x
